Assay results as given in ChEMBL document CHEMBL1124384, “Deaminoteicoplanin and its derivatives. Synthesis, antibacterial activity, and binding strength to Ac-D-Ala-D-Ala” (J Med Chem, 1989).
Values after ≈ are worked out from the molar mass of the structure shown.

Columns and labels:
Streptococcus pneumoniae = assay: Minimal inhibitory concentration of compound against Streptococcus pneumoniae UC41; format: functional
In short: (§1)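 Streptococci were tested by 2-fold broth microdilution in Todd-Hewitt broth, with a final inoculum of about 10⁴ cfu/mL. After 18–24 h at 37 °C, MIC was read as the lowest concentration with no visible growth.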

Staphylococcus aureus [1] = assay: Minimal inhibitory concentration of compound against Staphylococcus aureus Tour in an inoculum of 10e6 cfu/mL; format: functional
In short: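 Twofold microtiter broth dilution in Iso-sensitest broth, with the inoculum raised to 10⁶ cfu/mL. After 18–24 h at 37 °C, MIC was read as the lowest concentration giving no visible growth.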

[2] = tested on: Staphylococcus epidermidis; assay: Minimal inhibitory concentration of compound against […] ATCC 12228; format: functional
Staphylococcus aureus [3] = assay: Minimal inhibitory concentration of compound against Staphylococcus aureus Tour determined in iso-sensitest broth supplemented with 30% bovine serum and an inoculum of 10e4 cfu/mL
Staphylococcus aureus [4] = assay: Minimal inhibitory concentration of compound against Staphylococcus aureus Tour; format: functional
In short: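 Broth MIC by 2-fold serial dilution in microtiter format, in Iso-sensitest broth, with a final inoculum of about 10⁴ cfu/mL. Plates were incubated 18–24 h at 37 °C. MIC was taken as the lowest concentration with no visible growth.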

Streptococcus pyogenes = assay: Minimal inhibitory concentration of compound against Streptococcus pyogenes C203; format: functional; in short: as §1
Enterococcus faecalis = assay: Minimal inhibitory concentration of compound against Streptococcus faecalis AACC7080; format: functional
In short: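 For S. faecalis, 2-fold dilution MIC in a microtiter system using Iso-sensitest broth and a final inoculum of about 10⁴ cfu/mL. Incubation was 18–24 h at 37 °C. The endpoint was the lowest concentration without visible growth.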

[5] = Association constant for compound at 31 degree C was determined; format: ADME
In short: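 UV difference spectroscopy at 31 °C. Antibiotic at 25 μM in 10% methanol/0.02 M sodium citrate buffer, pH 5, sat in sample and reference cells (4-cm path). Ac-D-Ala-D-Ala was added from a 4 mM stock to the sample cell, with buffer added to the reference. The absorbance change was read at 282–285 nm. K_A came from Scatchard plots, with antibiotic concentration set by UV at 279 nm.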

| SMILES | MIC (Streptococcus pneumoniae) [µg/mL] | MIC (Staphylococcus aureus [1]) [µg/mL] | MIC [2] [µg/mL] | MIC (Staphylococcus aureus [3]) [µg/mL] | MIC (Staphylococcus aureus [4]) [µg/mL] | MIC (Streptococcus pyogenes) [µg/mL] | MIC (Enterococcus faecalis) [µg/mL] | KA [5] [M⁻¹] |
| --- | --- | --- | --- | --- | --- | --- | --- | --- |
| CN(C)CCCNC(=O)[C@H]1NC(=O)[C@H]2NC(=O)[C@H](NC(=O)[C@@H]3NC(=O)[C@H]4NC(=O)[C@@H](Cc5ccc(c(Cl)c5)Oc5cc3cc(c5O)Oc3ccc(cc3Cl)[C@H]2O)NC(=O)[C@H](N)c2ccc(O)c(c2)Oc2cc(O)cc4c2)c2ccc(O)c(c2)-c2c(O)cc(O)cc21 | 0.06 (≈ 0.0468 µM) | 0.12 (≈ 0.0935 µM) | 0.016 (≈ 0.0125 µM) | 0.25 (≈ 0.195 µM) | 0.06 (≈ 0.0468 µM) | 0.06 (≈ 0.0468 µM) | 0.12 (≈ 0.0935 µM) |  |
| CC(=O)N[C@@H]1[C@H](O[C@@H]2c3ccc(c(Cl)c3)Oc3cc4cc(c3O)Oc3ccc(cc3Cl)C[C@H]3NC(=O)[C@H](N)c5ccc(O)c(c5)Oc5cc(O)cc(c5)[C@H](NC3=O)C(=O)N[C@H]4C(=O)N[C@H]3C(=O)N[C@@H]2C(=O)N[C@H](C(=O)O)c2cc(O)cc(O)c2-c2cc3ccc2O)O[C@@H](CO)[C@@H](O)[C@@H]1O | 1 (≈ 0.713 µM) | 0.25 (≈ 0.178 µM) | 0.12 (≈ 0.0856 µM) | 0.5 (≈ 0.357 µM) | 0.5 (≈ 0.357 µM) | 0.5 (≈ 0.357 µM) | 1 (≈ 0.713 µM) |  |
| N[C@H]1C(=O)N[C@@H]2Cc3ccc(c(Cl)c3)Oc3cc4cc(c3O)Oc3ccc(cc3Cl)[C@@H](O)[C@@H]3NC(=O)[C@H](NC(=O)[C@@H]4NC(=O)[C@@H](NC2=O)c2cc(O)cc(c2)Oc2cc1ccc2O)c1ccc(O)c(c1)-c1c(O)cc(O)cc1[C@@H](C(=O)NC1CN2CCC1CC2)NC3=O (stereo partly drawn) | 0.06 (≈ 0.0459 µM) | 0.12 (≈ 0.0918 µM) | 0.06 (≈ 0.0459 µM) | 0.5 (≈ 0.383 µM) | 0.12 (≈ 0.0918 µM) | 0.06 (≈ 0.0459 µM) | 0.12 (≈ 0.0918 µM) |  |
| CC(=O)N[C@@H]1[C@H](O[C@@H]2c3ccc(c(Cl)c3)Oc3cc4cc(c3O)Oc3ccc(cc3Cl)C[C@H]3NC(=O)[C@H](N)c5ccc(O)c(c5)Oc5cc(O)cc(c5)[C@H](NC3=O)C(=O)N[C@H]4C(=O)N[C@H]3C(=O)N[C@@H]2C(=O)N[C@H](C(=O)O)c2cc(O)cc(O[C@H]4O[C@H](CO)[C@@H](O)[C@@H](O)[C@@H]4O)c2-c2cc3ccc2O)O[C@@H](CO)[C@@H](O)[C@@H]1O | 0.5 (≈ 0.32 µM) | 0.5 (≈ 0.32 µM) | 0.25 (≈ 0.16 µM) | 0.5 (≈ 0.32 µM) | 0.25 (≈ 0.16 µM) | 0.5 (≈ 0.32 µM) | 2 (≈ 1.28 µM) |  |
| CCCCCCCCCC(=O)N[C@@H]1[C@H](Oc2c3cc4cc2Oc2ccc(cc2Cl)[C@@H](O[C@@H]2O[C@@H](CO)[C@@H](O)[C@H](O)[C@@H]2NC(C)=O)[C@@H]2NC(=O)[C@H](NC(=O)[C@@H]4NC(=O)[C@H]4NC(=O)[C@@H](Cc5ccc(c(Cl)c5)O3)NC(=O)[C@H](N)c3ccc(O)c(c3)Oc3cc(O)cc4c3)c3ccc(O)c(c3)-c3c(O[C@H]4O[C@H](CO)[C@@H](O)[C@@H](O)[C@@H]4O)cc(O)cc3[C@@H](C(=O)O)NC2=O)O[C@@H](CO)[C@@H](O)[C@@H]1O | 0.06 (≈ 0.0319 µM) | 0.5 (≈ 0.266 µM) | 0.25 (≈ 0.133 µM) | 0.5 (≈ 0.266 µM) | 0.12 (≈ 0.0638 µM) | 0.06 (≈ 0.0319 µM) | 0.12 (≈ 0.0638 µM) | 1100000 |
| O=C1Cc2ccc(O)c(c2)Oc2cc(O)cc(c2)[C@@H]2NC(=O)[C@@H](Cc3ccc(c(Cl)c3)Oc3cc4cc(c3O)Oc3ccc(cc3Cl)[C@@H](O)[C@@H]3NC(=O)[C@H](NC(=O)[C@@H]4NC2=O)c2ccc(O)c(c2)-c2c(O)cc(O)cc2[C@@H](C(=O)O)NC3=O)N1 | 0.06 (≈ 0.0507 µM) | 0.25 (≈ 0.211 µM) | 0.25 (≈ 0.211 µM) | 1 (≈ 0.845 µM) | 0.12 (≈ 0.101 µM) | 0.06 (≈ 0.0507 µM) | 0.12 (≈ 0.101 µM) | 11000 |
| CCCCCCCCCC(=O)N[C@@H]1[C@H](Oc2c3cc4cc2Oc2ccc(cc2Cl)[C@@H](O[C@@H]2O[C@@H](CO)[C@@H](O)[C@H](O)[C@@H]2NC(C)=O)[C@@H]2NC(=O)[C@H](NC(=O)[C@@H]4NC(=O)[C@H]4NC(=O)[C@@H](Cc5ccc(c(Cl)c5)O3)NC(=O)[C@H](N)c3ccc(O)c(c3)Oc3cc(O)cc4c3)c3ccc(O)c(c3)-c3c(O[C@H]4O[C@H](CO)[C@@H](O)[C@@H](O)[C@@H]4O)cc(O)cc3[C@@H](C(=O)N(C)C)NC2=O)O[C@@H](CO)[C@@H](O)[C@@H]1O | 0.06 (≈ 0.0315 µM) | 0.12 (≈ 0.0629 µM) | 0.06 (≈ 0.0315 µM) | 0.5 (≈ 0.262 µM) | 0.12 (≈ 0.0629 µM) | 0.06 (≈ 0.0315 µM) | 0.12 (≈ 0.0629 µM) |  |
| CN(C)CCCNC(=O)[C@H]1NC(=O)[C@H]2NC(=O)[C@H](NC(=O)[C@@H]3NC(=O)[C@H]4NC(=O)[C@@H](Cc5ccc(c(Cl)c5)Oc5cc3cc(c5O)Oc3ccc(cc3Cl)[C@H]2O)NC(=O)Cc2ccc(O)c(c2)Oc2cc(O)cc4c2)c2ccc(O)c(c2)-c2c(O)cc(O)cc21 | 0.2 (≈ 0.158 µM) | 0.12 (≈ 0.0946 µM) | 0.12 (≈ 0.0946 µM) | 4 (≈ 3.15 µM) | 0.12 (≈ 0.0946 µM) | 0.12 (≈ 0.0946 µM) | 0.12 (≈ 0.0946 µM) |  |
| CC(=O)N[C@@H]1[C@H](O[C@@H]2c3ccc(c(Cl)c3)Oc3cc4cc(c3O)Oc3ccc(cc3Cl)C[C@H]3NC(=O)Cc5ccc(O)c(c5)Oc5cc(O)cc(c5)[C@H](NC3=O)C(=O)N[C@H]4C(=O)N[C@H]3C(=O)N[C@@H]2C(=O)N[C@H](C(=O)O)c2cc(O)cc(O[C@H]4O[C@H](CO)[C@@H](O)[C@@H](O)[C@@H]4O)c2-c2cc3ccc2O)O[C@@H](CO)[C@@H](O)[C@@H]1O | 4 (≈ 2.58 µM) | 8 (≈ 5.16 µM) | 1 (≈ 0.645 µM) | 16 (≈ 10.3 µM) | 2 (≈ 1.29 µM) | 4 (≈ 2.58 µM) | 4 (≈ 2.58 µM) |  |
| CC(=O)N[C@@H]1[C@H](O[C@@H]2c3ccc(c(Cl)c3)Oc3cc4cc(c3O)Oc3ccc(cc3Cl)C[C@H]3NC(=O)Cc5ccc(O)c(c5)Oc5cc(O)cc(c5)[C@H](NC3=O)C(=O)N[C@H]4C(=O)N[C@H]3C(=O)N[C@@H]2C(=O)N[C@H](C(=O)O)c2cc(O)cc(O)c2-c2cc3ccc2O)O[C@@H](CO)[C@@H](O)[C@@H]1O | 2 (≈ 1.44 µM) | 2 (≈ 1.44 µM) | 1 (≈ 0.721 µM) | 16 (≈ 11.5 µM) | 2 (≈ 1.44 µM) | 8 (≈ 5.77 µM) | 8 (≈ 5.77 µM) |  |
| O=C1Cc2ccc(O)c(c2)Oc2cc(O)cc(c2)[C@@H]2NC(=O)[C@@H](Cc3ccc(c(Cl)c3)Oc3cc4cc(c3O)Oc3ccc(cc3Cl)[C@@H](O)[C@@H]3NC(=O)[C@H](NC(=O)[C@@H]4NC2=O)c2ccc(O)c(c2)-c2c(O)cc(O)cc2[C@@H](C(=O)NC2CN4CCC2CC4)NC3=O)N1 (stereo partly drawn) | 0.12 (≈ 0.0929 µM) | 0.25 (≈ 0.193 µM) | 0.12 (≈ 0.0929 µM) | 4 (≈ 3.1 µM) | 0.12 (≈ 0.0929 µM) | 0.12 (≈ 0.0929 µM) | 0.25 (≈ 0.193 µM) | 22000 |
| CCCCCCCCCC(=O)N[C@@H]1[C@H](Oc2c3cc4cc2Oc2ccc(cc2Cl)[C@@H](O[C@@H]2O[C@@H](CO)[C@@H](O)[C@H](O)[C@@H]2NC(C)=O)[C@@H]2NC(=O)[C@H](NC(=O)[C@@H]4NC(=O)[C@H]4NC(=O)[C@@H](Cc5ccc(c(Cl)c5)O3)NC(=O)Cc3ccc(O)c(c3)Oc3cc(O)cc4c3)c3ccc(O)c(c3)-c3c(O[C@H]4O[C@H](CO)[C@@H](O)[C@@H](O)[C@@H]4O)cc(O)cc3[C@@H](C(=O)N(C)C)NC2=O)O[C@@H](CO)[C@@H](O)[C@@H]1O | 0.12 (≈ 0.0634 µM) | 1 (≈ 0.529 µM) | 0.12 (≈ 0.0634 µM) | 4 (≈ 2.11 µM) | 0.12 (≈ 0.0634 µM) | 0.12 (≈ 0.0634 µM) | 0.25 (≈ 0.132 µM) | 200000 |
